# Test results taken from publication PMC4177010 (Cancer chemotherapy and pharmacology, 2014).
# Columns and labels:
# HTRA = assay: Human apoptosis antibody array, HL-60 cells; assay type: cell-based; details: 1,25(OH)2D3 (20 nM), 18 hours
# Method in brief: (§1)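 Lysates in kit lysis buffer went onto a blocked glass-chip array of 44 apoptosis capture antibodies spotted in duplicate, 18 h at 4 °C. Biotinylated detection antibodies and fluorescent streptavidin were each applied 2 h at room temperature. A fluorescence scan gave spot intensities.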
# IGF-II = assay: Human apoptosis antibody array, HL-60 cells; assay type: cell-based; details: 1,25(OH)2D3 (20 nM), 18 hours
# Method in brief: as §1
# Survivin = assay: Human apoptosis antibody array, HL-60 cells; assay type: cell-based; details: 1,25(OH)2D3 (20 nM), 18 hours
# Method in brief: as §1
# caspase 7 = assay: rt-PCR mRNA levels in HL-60 cells; assay type: cell-based, human; details: 20 nM 1,25(OH)2D3, 18 hours
# SRC2 = assay: ChIP at the CYP24A1 promoter in HL-60 cells, SRC2 antibody; assay type: cell-based, human; details: 20 nM 1,25(OH)2D3, 18 hours
# Caco2 cells = assay: Cell proliferation assay; assay type: cell-based, human; details: 100 nM 1,25(OH)2D3, 5 days
# SKOV3 cells = assay: Cell proliferation assay; assay type: cell-based, human; details: 100 nM 1,25(OH)2D3, 5 days
# HL-60 cells = assay: Cell proliferation assay; assay type: cell-based, human; details: HL-60 treated with VDR siRNA; same concentrations as non-transfected cells
# CYP3A4 = assay: rt-PCR mRNA levels in HL-60 cells; assay type: cell-based, human; details: 18 hours, 1,25(OH)2D3 (20 nM), PS121912 (3 µM) or a combination thereof
# caspase 3 = assay: rt-PCR mRNA levels in HL-60 cells; assay type: cell-based, human; details: 20 nM 1,25(OH)2D3, 18 hours
# NCoR = assay: ChIP at the CYP24A1 promoter in HL-60 cells, NCoR antibody; assay type: cell-based, human; details: 20 nM 1,25(OH)2D3, 18 hours
compound,measurement,setting,value
"C=C1/C(=C\C=C2/CCC[C@]3(C)[C@@H]([C@H](C)CCCC(C)(C)O)CC[C@@H]23)C[C@@H](O)C[C@@H]1O [1,25(OH)2D3, 1,25-dihydroxyvitamin D3]",HTRA protein level,HTRA,upregulated
same,IGF-II protein level,IGF-II,induced
same,Survivin protein level,Survivin,reduced
same,caspase 7 mRNA levels,caspase 7,no change
same,SRC2 recruitment at the CYP24A1 promoter,SRC2,recruitment of coactivator SRC2
same,antiproliferative effect,Caco2 cells,minor antiproliferative effect
same,antiproliferative effect,SKOV3 cells,minor antiproliferative effect
same,antiproliferation effect in VDR siRNA treated cells,HL-60 cells,abolished
same,mRNA levels of CYP3A4,CYP3A4,not altered
same,caspase 3 mRNA levels,caspase 3,no change
same,interaction between VDR and NCoR at the CYP24A1 promoter,NCoR,reduced
